# Bioassay records deposited in PubChem BioAssay by several laboratories.
# FAS-TE inh = FAS thioesterase domain inhibitors, primary screen, biochemical, fluorescence intensity, uHTS; Fatty acid synthase (Homo sapiens), P49327; recombinant FAS-TE, OMFH fluorogenic substrate, fluorescence endpoint; inhibition, % at 15 µM; 360,000 tested, 0.67% active; AID 602261, 2012;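 active = compounds whose normalised, plate-corrected inhibition of enzyme fluorescence in the single-dose primary screen is 50% or more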;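 also: 0% = DMSO with enzyme and 100% = substrate without enzyme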
# UCH37 inh = inhibitors of human UCH37 deubiquitinase, primary screen, biochemical, Ub-AMC cleavage, fluorescence; Ubiquitin carboxyl-terminal hydrolase isozyme L5 (Homo sapiens), Q9Y5K5; purified proteasome/UCH37; inhibition, % (test concentration not listed); 330,000 tested, 0.33% active; AID 588478, 2011;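 active = mean inhibition over replicate wells above about 20%, limit read from the data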;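 also: 0% = compound-free wells with enzyme and 100% = wells lacking proteasome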
#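 Material: human UCH37 enzyme supplied as purified proteasome complex / Amount: 0.15 nM proteasome as dispensed / Buffer or medium: pH 7.4 Tris-HCl (50 mM) with ovalbumin, ATP-MgCl2, DTT / Times: preincubation 30 min, reaction 25 min, room temperature / Technique: AMC fluorescence from Ub-AMC cleavage, excitation 355 nm, emission 460 nm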
# M18AAP inhibitor = PfM18AAP inhibitors, malaria aminopeptidase, primary screen, biochemical, QFRET, recombinant enzyme | M18 aspartyl aminopeptidase (Plasmodium falciparum 3D7) | H-Glu-NHMec fluorogenic cleavage | inhibition, % at 7.35 µM | 290,000 tested, 1.2% active | AID 1822, 2009;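 active = inhibition above the campaign mean inhibition over all tested compounds plus 3 SD, cut at about 28% in these data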;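 also: 0% = plate median of test compound wells and 100% = 2 mM ZnCl2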
# Rtt109 HAT inh = inhibitors of C. albicans Rtt109/Vps75 HAT, primary screen, biochemical, ThioGlo CoA-SH fluorescence, plate reader; 330,000 tested, 0.16% active; purified Rtt109/Vps75, 4 h; inhibition, % at 34.9 µM; AID 540336, 2011; Histone acetyltransferase RTT109 (Candida albicans (strain SC5314 / ATCC MYA-2876)), …;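 active = inhibition of at least 50% in every replicate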
# Target sequence (Q5AAJ8 whole entry, looked up): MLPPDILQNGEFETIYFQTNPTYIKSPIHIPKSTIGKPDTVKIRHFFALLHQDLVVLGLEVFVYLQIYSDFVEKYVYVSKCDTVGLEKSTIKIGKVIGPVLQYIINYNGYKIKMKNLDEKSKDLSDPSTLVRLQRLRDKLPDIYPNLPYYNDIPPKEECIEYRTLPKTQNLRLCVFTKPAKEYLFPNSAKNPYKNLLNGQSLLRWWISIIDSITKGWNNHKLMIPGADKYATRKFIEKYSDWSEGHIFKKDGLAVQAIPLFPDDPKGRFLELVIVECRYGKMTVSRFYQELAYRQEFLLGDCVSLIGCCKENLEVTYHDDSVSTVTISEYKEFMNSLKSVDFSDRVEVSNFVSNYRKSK
# ALR H2O2 inh = inhibitors of human ALR sulfhydryl oxidase, primary screen, biochemical, H2O2 detection, HRP-luminol luminescence, single point; purified ALR, DTT oxidation; inhibition, % (test concentration not listed); 290,000 tested, 3.8% active; AID 485317, 2010;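 active = mean replicate inhibition above about 79%, with every replicate also reaching it, limit read from the data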
# Target sequence (P55789 whole entry, looked up): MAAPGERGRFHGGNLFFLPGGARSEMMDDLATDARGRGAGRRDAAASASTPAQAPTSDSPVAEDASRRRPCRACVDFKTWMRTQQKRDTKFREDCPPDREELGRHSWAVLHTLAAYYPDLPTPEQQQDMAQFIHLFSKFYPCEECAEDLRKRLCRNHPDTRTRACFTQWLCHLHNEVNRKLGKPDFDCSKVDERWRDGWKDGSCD
# HDAC3 inhib = HDAC3 deacetylase inhibitors, primary screen, biochemical, fluorescence, cell-free homogeneous. Histone deacetylase 3 (Homo sapiens), O15379. recombinant HDAC3, fluorogenic peptide/trypsin coupled. inhibition, % at 8.3 µM. 320,000 tested, 0.15% active. AID 2718, 2010; in the data active = inhibition above about 26%, passing the limit was not always enough
# Active calls of the source: *; ? = inconclusive; . = no result given. The list is not random: actives were taken first. Their share in the collection is about 4.6%.
SMILES,FAS-TE inh,UCH37 inh,M18AAP inhibitor,Rtt109 HAT inh,ALR H2O2 inh,HDAC3 inhib
COc1cc2c(-c3ccccc3)c(C)oc2cc1C=NNC(N)=S,.,-39.3,.,.,.,.
O=C(NNC(=S)NC(=O)c1ccco1)c1ccc(F)cc1,-7.4,.,3.1,-6.8,97.4*,-1.4
CC(=NNC(=S)NCCc1ccccc1)c1ccc(C)cc1,.,0.2,.,.,.,.
CC(=O)SC(C[N+](=O)[O-])c1cn(C(C)=O)c2ccccc12 (centres undefined),-10.8,.,14.2,-4.7,100.1*,2.9
COc1ccc(NC2CCCN(C(=O)c3ccc(C)c(N4CCNC4=O)c3)C2)cc1 (centres undefined),-5.3,6.1,4.4,10.9,97.9*,5.9
Cc1ccc(NCc2nnc(SCC(=O)Nc3ncc(C)s3)n2Cc2ccco2)c(C)c1,-4.9,4.3,4.4,1.8,98.4*,1.5
CCOc1ccccc1N1CCN(Cc2ccco2)CC1,-7.8,2.0,8.5,1.4,32.9,0.3
CC(=NNc1ccc([N+](=O)[O-])cc1[N+](=O)[O-])c1ccc(-n2nncc2C(C)(C)C)cc1,.,9.2,.,.,.,.
COc1ccc(C2/C=C\CN(S(=O)(=O)c3cccc4cccnc34)CC(=O)N2Cc2ccc(F)cc2)cc1 (centres undefined),15.8,1.8,.,-4.2,.,3.1
CCn1c2ccccc2c2cc(C=NNC(=O)c3ccncc3)ccc21,.,-7.2,.,.,.,.
O=C(c1ccccc1)c1coc2ccc(O)c(Cl)c12,-4.8,4.1,8.9,6.3,99.0*,0.0
O=C(NCc1ccccc1Cl)c1ccccc1CCc1ccccc1,26.1,4.5,-5.1,3.0,-0.4,-5.1
Cc1cccc(OCC(=O)NC(=S)NNC(=O)c2ccncc2)c1,-6.2,.,45.2*,25.1,7.6,3.2
CC1(C)CC(=NNC(=S)Nc2ccccc2F)c2cc(O)ccc2O1,.,-41.3,.,.,.,.
CC(=NNC(=O)c1cccc(Br)c1)c1cccnc1,.,1.0,.,.,.,.
O=C(CSc1nc(O)cc(=O)n1-c1ccccc1)NC1CCCCC1,-6.1,.,1.9,-6.8,9.2,6.7
COc1ccc(C=NNC(=O)c2nc(-c3ccccc3)n(-c3ccccc3)n2)c(O)c1,.,-38.8,.,.,.,.
CN(N=Cc1cc(Br)cc(Br)c1O)c1ccccc1,.,6.0,.,.,.,.
CCN(CCNC(=O)c1cccc(N2CCCC2=O)c1)c1ccccc1,-2.6,0.1,-0.8,1.4,98.4*,-2.2
CCOC(=O)c1ccc(NC(=O)CSc2nccn2C)cc1,-22.9,4.2,2.1,2.2,98.8*,0.5
NC(=O)c1ccc2c(=O)c(O)c(-c3cc(Cl)c(N)c(Cl)c3)[nH]c2c1,-2.4,.,51.4*,-10.5,22.4,-3.8
CN1CCN(/N=C/c2nc(-c3cccc([N+](=O)[O-])c3)n3ccccc23)CC1,-10.0,.,2.1,13.1,98.7*,6.1
COC(=O)c1ccc(NC(=O)CSCc2ccccc2)cc1,3.3,1.0,-0.6,-8.6,98.6*,9.1
Cc1cc2[nH]c(=S)[nH]c2cc1C,-4.1,-1.2,1.8,21.1,98.8*,-4.4
Oc1ccc(Oc2ncc(Cl)cc2Cl)cc1,-5.2,1.1,-6.1,-2.8,99.1*,4.1
SMILES,FAS-TE inh,UCH37 inh,M18AAP inhibitor,Rtt109 HAT inh,ALR H2O2 inh,HDAC3 inhib
O=C(NNC(=O)c1cccs1)c1ccc(Br)o1,-8.6,5.8,1.4,0.2,95.8*,15.0
CC(C)(C)Nc1nc(Cl)nc(Nc2ccccc2)n1,12.9,4.7,-2.6,-1.6,98.1*,9.9
Cc1cc(-c2n[nH]c(=S)n2/N=C/c2ccc(Cl)c([N+](=O)[O-])c2)n[nH]1,10.4,.,5.7,3.4,96.6*,-1.3
CCC(c1nnc(SCC(=O)Nc2ccc(N3CCOCC3)cc2)n1Cc1ccccc1)N(C)C (centres undefined),-6.1,0.1,.,19.2,98.3*,-6.6
COCc1c(C(=O)NC2CCCCCC2)oc2ccccc12,4.9,4.0,-2.4,-10.7,89.2*,1.1
O=C(NN=Cc1cn[nH]c1-c1ccccc1)c1cccs1,.,0.5,.,.,.,.
COC(=O)c1ccc(CSc2cc(C)c3ccccc3n2)o1,24.3,2.1,-12.6,-3.4,3.9,?
S=c1[nH]nc(-c2ccccc2Br)n1Cc1ccccc1,-3.7,1.7,31.1*,17.0,?,-2.3
O=S(=O)(Nc1ncccn1)c1ccc(NC(=S)Nc2ccccc2)cc1,-7.3,0.8,9.4,28.5,2.7,-1.7
COc1ccc(C(=O)Oc2ccc(=O)n(-c3ccccc3)n2)cc1,-3.1,8.4,-8.3,6.6,97.5*,76.3*
COc1ccc(NC2CCCN(C(=O)c3cccnc3SC)C2)cc1OC (centres undefined),-5.9,4.3,7.8,1.4,99.5*,-1.0
COc1ccc(OC)c(/C=N/c2oc(-c3ccco3)c(-c3ccco3)c2C#N)c1,4.9,.,17.5,0.5,98.1*,0.7
CC(=Nn1cnnc1)c1ccc(C#N)cc1,.,0.5,.,.,.,.
Oc1ccccc1-c1n[nH]c(=S)n1Cc1ccccc1,-6.5,2.4,8.6,5.2,24.4,9.0
CC(C)NC(=O)CC1Nc2c3ccccc3nc(=S)n2C1=O (centres undefined),-2.1,-2.3,2.5,5.4,88.2*,11.5
COCCCNC(=S)NN=Cc1ccc(OC)cc1,.,6.2,.,.,.,.
CN(C)c1ccc(NC(=O)N2CCOCC2)cc1,-10.2,2.1,3.7,1.7,99.0*,3.1
O=C(NN=Cc1c(F)c(F)c(F)c(F)c1F)c1cc(-c2ccccc2)nc2ccccc12,.,5.0,.,.,.,.
O=C(CCl)c1cc2c3c(c1)CC(=O)N3CCC2,-2.0,.,5.2,3.5,98.1*,2.6
O=C(CSc1ccc(-c2ccc(F)cc2)nn1)NCc1ccco1,-3.6,4.1,1.6,-10.0,-5.3,-0.6
CC(=NNC(=O)Nc1ccccc1)c1ccc2ccccc2c1,.,6.0,.,.,.,.
O=C(Nc1ccno1)Nc1ccc(Cl)cc1Cl,2.8,2.4,5.4,-8.0,4.8,6.8
CCN(CC)S(=O)(=O)c1ccc(C(=O)N2CCN=C2SCc2cccnc2)cc1,5.4,2.2,1.2,-23.5,98.9*,-2.7
S=C(c1ccc(N2CCCC2)cc1)N1CCCCC1,-5.5,5.4,3.8,3.1,98.6*,4.3
O=C(NN=Cc1cc(Br)c(O)c(Br)c1)c1ccccc1NS(=O)(=O)c1cccs1,-5.6,-14.3,.,3.8,89.3*,-41.9
CC(=O)Nc1nc(-c2ccc3c(c2)OCO3)cs1,-4.2,3.9,1.7,1.6,-4.4,2.6
CC(=O)c1ccc(NC(=O)/C(=C\c2ccco2)NC(=O)c2ccco2)cc1,-4.5,.,6.8,9.9,5.4,7.5
